Measured values from ChEMBL document CHEMBL1145200, “4-Benzyl and 4-benzoyl-3-dimethylaminopyridin-2(1H)-ones: in vitro evaluation of new C-3-amino-substituted and C-5,6-alkyl-substituted analogues against clinically important HIV mutant strains” (J Med Chem, 2005).

How the values were obtained:
[1] = system: Human immunodeficiency virus 1; experiment: In vitro inhibitory concentration against HIV K103N mutant strain; type: functional, organism-based
Procedure, shortened: (§1)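 MT4 human T-lymphoblastoid cells, grown in RPMI 1640 with 10% fetal calf serum and antibiotics at 37 °C under 5% CO2. Mutant HIV-1 strains were added at 200 CCID50/well with 30 000 cells/well across a compound concentration range. After 5 days at 37 °C, viability was read by MTT colorimetry. EC50 is the concentration giving 50% infection relative to the drug-free control.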

[2] = system: Human immunodeficiency virus 1; experiment: In vitro inhibitory concentration against HIV Y188L mutant strain; type: functional, organism-based; procedure, shortened: as §1
[3] = system: Human immunodeficiency virus 1; experiment: In vitro inhibitory concentration against HIV LAI cell line; type: functional, organism-based; conditions: Human immunodeficiency virus 1, LAI
Procedure, shortened: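 HIV-1 LAI was added at 200 CCID50/well to MT4 human T-lymphoblastoid cells (30 000 cells/well) across a concentration range of compound. Cells were grown in RPMI 1640 with 10% fetal calf serum and antibiotics. After 5 days at 37 °C in 5% CO2, cell viability was read by MTT colorimetry. EC50 was the concentration giving 50% infection versus the drug-free control.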

[4] = system: Human immunodeficiency virus 1; experiment: In vitro inhibitory concentration against HIV-1 Y181C mutant strain; type: functional, organism-based; procedure, shortened: as §1
[5] = system: Human immunodeficiency virus 1; experiment: Selective index value (ratio of CC50 to IC50 value)against HIV LAI cell line; type: functional
Procedure, shortened: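 Ratio of CC50 to IC50 against LAI. CC50 came from mock-infected MT4 cultures (30 000 cells/well) given the same compound concentration range, run in parallel with LAI-infected cultures (200 CCID50/well). Incubation was 5 days at 37 °C in 5% CO2, with MTT viability read-out.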

[6] = system: Human immunodeficiency virus 1; experiment: In vitro inhibitory concentration value against HIV K103N and Y181C mutant strain; type: functional, organism-based; procedure, shortened: as §1
[7] = system: Human immunodeficiency virus 1; experiment: In vitro inhibitory concentration against HIV F227L and V106A mutant strain; type: functional, organism-based; procedure, shortened: as §1
[8] = system: Human immunodeficiency virus 1; experiment: In vitro inhibitory concentration against HIV L100I and K103N mutant strain; type: functional, organism-based; procedure, shortened: as §1
[9] = system: Human immunodeficiency virus 1; experiment: In vitro inhibitory concentration against HIV L100I mutant strain; type: functional, organism-based; procedure, shortened: as §1

SMILES | IC50 [1] [µM] | IC50 [2] [µM] | IC50 [3] [µM] | IC50 [4] [µM] | SI [5] | IC50 [6] [µM] | IC50 [7] [µM] | IC50 [8] [µM] | IC50 [9] [µM]
CCNc1c(Cc2cc(C)cc(C)c2)c(CC)c(C)[nH]c1=O | 0.316 | 100 | 0.016 | 100 | 126 |  |  |  | 
CCc1c(C)[nH]c(=O)c(N(C)CCOC)c1Cc1cccc(/C=C/C#N)c1 | 0.02 | 0.316 | 0.001 | 0.04 | 10000 | 0.398 | 1 | 0.05 | 0.008
CCc1c(C)[nH]c(=O)c(N(C)CCC#N)c1Cc1cccc(C)c1 |  |  | 0.016 |  | 6310 |  |  |  | 
CCc1c(C)[nH]c(=O)c(N(C)CCCCCO)c1Cc1cc(C)cc(C)c1 | 0.1 | 2.51 | 0.004 | 0.126 | 12600 |  |  |  | 
CCc1c(C)[nH]c(=O)c(N(C)CC#N)c1Cc1cccc(C)c1 | 0.316 | 12.6 | 0.004 | 1.58 | 25100 |  |  |  | 
CCc1c(C)[nH]c(=O)c(NC(N)=S)c1Cc1cccc(C)c1 |  |  | 0.316 |  | 316 |  |  |  | 
CCc1c(C)[nH]c(=O)c(NC(C)=O)c1Cc1cc(C)cc(C)c1 | 19.9 | 100 | 0.398 | 25.1 | 251 |  |  |  | 
Cc1cc(C)cc(Cc2cc[nH]c(=O)c2N(C)C)c1 | 39.8 |  | 7.94 | 100 | 10 |  |  |  | 
CCc1c(C)nc(O)c(N(C)C)c1C(=O)c1cccc(C)c1 |  | 2 | 0.0025 |  | 39800 |  |  |  | 
COCCc1c(C)nc(O)c(N(C)C)c1C(=O)c1cccc(C)c1 | 0.158 | 10 | 0.004 | 1.26 | 7940 |  |  |  | 
CCCc1c(C)[nH]c(=O)c(N(C)C)c1Cc1cc(C)cc(C)c1 | 0.079 | 0.631 | 0.05 | 0.316 | 2000 |  |  |  | 
CCc1c(C)[nH]c(=O)c(N2CCCCC2)c1Cc1cc(C)cc(C)c1 | 63.1 |  | 0.631 | 39.8 | 158 |  |  |  | 
CCc1c(C)nc(O)c(NC(=S)NC(=O)c2ccccc2)c1Cc1cccc(C)c1 | 100 | 100 | 6.31 | 100 | 16 |  |  |  | 
CCc1c(C)[nH]c(=O)c(N(C)CCCO)c1Cc1cccc(C)c1 | 0.316 | 5.01 | 0.003 | 1.58 | 31600 |  |  |  | 
CCCC(=O)Nc1c(Cc2cc(C)cc(C)c2)c(CC)c(C)[nH]c1=O | 100 |  | 100 | 100 | 1 |  |  |  | 
CCCNc1c(Cc2cc(C)cc(C)c2)c(CC)c(C)[nH]c1=O | 1.58 | 100 | 0.02 | 15.8 | 398 |  |  |  | 
Cc1cc(C)cc(Cc2c(C)c(C(C)C)[nH]c(=O)c2N(C)C)c1 |  |  | 0.794 |  | 126 |  |  |  | 
Cc1cc(C)cc(Cc2c(C)c(C)[nH]c(=O)c2N(C)C)c1 | 0.398 | 3.16 | 0.005 | 0.398 | 2000 |  |  |  | 
CCc1c(C)[nH]c(=O)c(N(CC)CC)c1Cc1cc(C)cc(C)c1 | 0.398 | 2.51 | 0.016 | 1.26 | 6310 |  |  |  | 
CCc1c(C)[nH]c(=O)c(N2CCOCC2)c1Cc1cc(C)cc(C)c1 | 100 |  | 0.158 | 10 | 251 |  |  |  | 
CCc1[nH]c(=O)c(N(C)C)c(Cc2cc(C)cc(C)c2)c1C | 0.1 | 5.01 | 0.01 | 0.251 | 10000 |  |  |  | 

SMILES | IC50 [1] [µM] | IC50 [2] [µM] | IC50 [3] [µM] | IC50 [4] [µM] | SI [5] | IC50 [6] [µM] | IC50 [7] [µM] | IC50 [8] [µM] | IC50 [9] [µM]
CCc1c(C)[nH]c(=O)c(NC)c1Cc1cc(C)cc(C)c1 | 0.079 | 2 | 0.01 | 1 | 5010 |  |  |  | 
CCc1c(C)[nH]c(=O)c(N(Cc2ccccc2)Cc2ccccc2)c1Cc1cc(C)cc(C)c1 | 50.1 |  | 100 | 79.4 | 1 |  |  |  | 
CCCN(C)c1c(Cc2cc(C)cc(C)c2)c(CC)c(C)[nH]c1=O | 0.1 |  | 0.016 | 0.398 | 6310 |  |  |  | 
CCCCNc1c(Cc2cc(C)cc(C)c2)c(CC)c(C)[nH]c1=O | 2 |  | 0.126 | 5.01 | 398 |  |  |  | 
CCc1c(C)[nH]c(=O)c(N(C)CCCCCO)c1Cc1cccc(C)c1 | 0.501 | 5.01 | 0.01 | 1.58 | 6310 |  |  |  | 
Cc1cccc(C(=O)c2c(C)c(C)nc(O)c2N(C)C)c1 | 0.398 | 50.1 | 0.016 | 2 | 6310 |  |  |  | 
CCc1c(C)[nH]c(=O)c(N(C)CCO)c1Cc1cccc(C)c1 | 0.794 | 12.6 | 0.005 | 1.26 | 7940 |  |  |  | 
CCNC(=S)Nc1c(Cc2cccc(C)c2)c(CC)c(C)[nH]c1=O |  |  | 25.1 |  | 4 |  |  |  | 
CCc1c(C)[nH]c(=O)c(NC(=S)Nc2ccccc2)c1Cc1cccc(C)c1 |  |  | 3.16 |  | 25 |  |  |  | 
CCc1nc(O)c(N(C)C)c(C(=O)c2cccc(C)c2)c1C |  |  | 0.1 |  | 1000 |  |  |  | 
CCc1c(C)[nH]c(=O)c(NCc2ccccc2)c1Cc1cc(C)cc(C)c1 | 3.16 |  | 0.251 | 10 | 251 |  |  |  | 
CCCCN(CCCC)c1c(Cc2cc(C)cc(C)c2)c(CC)c(C)[nH]c1=O | 100 |  | 50.1 | 100 | 2 |  |  |  | 
Cc1cc(C)cc(Cc2cc(C)[nH]c(=O)c2N(C)C)c1 | 31.6 | 100 | 0.398 | 79.4 | 251 |  |  |  | 
CCC(=O)Nc1c(Cc2cc(C)cc(C)c2)c(CC)c(C)[nH]c1=O | 100 |  | 3.98 | 100 | 25 |  |  |  | 
CCc1c(C)[nH]c(=O)c(NC=O)c1Cc1cc(C)cc(C)c1 | 0.794 | 0.316 | 0.079 | 7.94 | 1260 |  |  |  | 
COCCCc1c(C)nc(O)c(N(C)C)c1C(=O)c1cc(C)cc(C)c1 | 0.01 | 0.2 | 0.002 | 0.05 | 12600 |  |  |  | 0.008
CCc1c(C)[nH]c(=O)c(N(C)CCCC#N)c1Cc1cccc(C)c1 | 0.316 | 3.16 | 0.005 | 2 | 12600 |  |  |  | 
CCc1c(C)[nH]c(=O)c(N(C)CCCSC)c1Cc1cc(C)cc(C)c1 | 1 |  | 0.025 | 0.501 | 398 |  |  |  | 
CCc1c(C)[nH]c(=O)c(-n2cccc2)c1Cc1cc(C)cc(C)c1 | 0.398 | 2 | 0.0126 | 1.26 | 1260 |  |  |  | 
Cc1cc(C)cc(Cc2c(CC(C)C)c(C)[nH]c(=O)c2N(C)C)c1 | 0.063 | 0.398 | 0.05 | 0.158 | 2000 |  |  |  | 
CCOCCN(C)c1c(Cc2cccc(C)c2)c(CC)c(C)[nH]c1=O |  |  | 0.013 |  | 7940 |  |  |  | 
